# From BindingDB's records for doi:10.1016/j.bmc.2011.02.028 (Kinki University, 2011)
# Counter-ions that a name gives are not always drawn.
# Test: Inhibition of rat small intestinal maltase after 30 mins
# Method in brief: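 Enzyme source was rat small-intestinal brush-border membrane vesicles suspended in 0.1 M maleate buffer, pH 6.0. Substrate solutions were maltose 74 mM (maltase), sucrose 74 mM (sucrase) and isomaltose 7.4 mM (isomaltase). Glucose was measured by glucose oxidase. IC50 was read graphically from % inhibition versus log concentration.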
row,Structure (SMILES),IC50
1,O=S(=O)([O-])O[C@@H]([C@H](O)[C@@H](O)CO)[C@H](O)C[S@@+]1C[C@@H](O)[C@H](O)[C@H]1CO [ponkoranol],> 100 µM
2,"O=S(=O)([O-])O[C@H]([C@@H](O)[C@H](O)[C@@H](O)CO)[C@H](O)C[S+]1C[C@@H](O)[C@H](O)[C@H]1CO (stereo partly drawn) [1,4-dideoxy-1,4-{(S)-[(2S,3R,4S,5R,6S)-2,4,5,6,7-pentahydroxy-3-(sulfooxy)heptyl]episulfoniumylidene}-D-arabinitol inner salt]",> 236 µM
3,"O=S(=O)([O-])O[C@H]([C@@H](O)[C@@H](O)[C@H](O)CO)[C@H](O)C[S+]1C[C@@H](O)[C@H](O)[C@H]1CO (stereo partly drawn) [1,4-dideoxy-1,4-{(S)-[(2S,3R,4S,5S,6R)-2,4,5,6,7-pentahydroxy-3-(sulfooxy)heptyl]-episulfoniumylidene}-D-arabinitol inner salt]",> 236 µM
4,O=S(=O)([O-])OC[C@H](O)C[S@@+]1C[C@@H](O)[C@H](O)[C@H]1CO [Salaprinol],3.2 µM
5,"O=S(=O)([O-])O[C@H]([C@@H](O)[C@@H](O)[C@@H](O)CO)[C@H](O)C[S+]1C[C@@H](O)[C@H](O)[C@H]1CO (stereo partly drawn) [1,4-dideoxy-1,4-{(S)-[(2S,3R,4S,5S,6S)-2,4,5,6,7-pentahydroxy-3-(sulfooxy)heptyl]episulfoniumylidene}-D-arabinitol inner salt]",57 µM
6,"O=S(=O)([O-])O[C@H]([C@@H](O)[C@H](O)[C@H](O)CO)[C@H](O)C[S+]1C[C@@H](O)[C@H](O)[C@H]1CO (stereo partly drawn) [1,4-dideoxy-1,4-{(S)-[(2S,3R,4S,5R,6R)-2,4,5,6,7-pentahydroxy-3-(sulfooxy)heptyl]episulfoniumylidene}-D-arabinitol inner salt]",> 236 µM
